Data: the M2OR odorant receptor database

Columns and labels:
Details in all cases: stereoisomer not certain
OR13A1 (Homo sapiens) = OR13A1 (Homo sapiens) (UniProt Q8NGR1)
Summary of the method: (§1)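 Each entry records the cell line, G-protein, co-transfected protein and tags used. Methods varied with the source, often transient luciferase assays in mammalian cell lines. A receptor–molecule pair is called responsive (active) if the original authors judged its signal statistically different from baseline and non-responsive (inactive) otherwise.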

OR13C2 (Homo sapiens) = OR13C2 (Homo sapiens) (UniProt Q8NGS9)
Summary of the method: as §1

OR13C3 (Homo sapiens) = OR13C3 (Homo sapiens) (UniProt Q8NGS6)
Summary of the method: as §1

OR13C4 (Homo sapiens) = OR13C4 (Homo sapiens) (UniProt Q8NGS5)
Summary of the method: as §1

OR13C5 (Homo sapiens) = OR13C5 (Homo sapiens) (UniProt Q8NGS8)
Summary of the method: as §1

OR13C8 (Homo sapiens) = OR13C8 (Homo sapiens) (UniProt Q8NGS7)
Summary of the method: as §1

OR13C9 (Homo sapiens) = OR13C9 (Homo sapiens) (UniProt Q8NGT0)
Summary of the method: as §1

OR13D1 (Homo sapiens) = OR13D1 (Homo sapiens) (UniProt Q8NGV5)
Summary of the method: as §1

OR13F1 (Homo sapiens) = OR13F1 (Homo sapiens) (UniProt Q8NGS4)
Summary of the method: as §1

OR13C7 (Homo sapiens) = OR13C7 (Homo sapiens) (UniProt P0DN81)
Summary of the method: as §1

Measured: odorant receptor agonist call

OR13C3 (Homo sapiens), sequence (Q8NGS6 whole entry): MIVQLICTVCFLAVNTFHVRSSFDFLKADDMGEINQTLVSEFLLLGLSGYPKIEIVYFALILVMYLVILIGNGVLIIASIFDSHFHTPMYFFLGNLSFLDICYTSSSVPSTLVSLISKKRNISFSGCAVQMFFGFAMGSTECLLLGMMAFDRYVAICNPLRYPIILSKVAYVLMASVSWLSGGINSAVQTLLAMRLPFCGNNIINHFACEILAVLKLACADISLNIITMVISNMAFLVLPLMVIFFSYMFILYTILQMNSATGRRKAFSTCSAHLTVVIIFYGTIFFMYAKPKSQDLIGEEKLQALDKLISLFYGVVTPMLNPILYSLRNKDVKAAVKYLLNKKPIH
OR13D1 (Homo sapiens), sequence (Q8NGV5 whole entry): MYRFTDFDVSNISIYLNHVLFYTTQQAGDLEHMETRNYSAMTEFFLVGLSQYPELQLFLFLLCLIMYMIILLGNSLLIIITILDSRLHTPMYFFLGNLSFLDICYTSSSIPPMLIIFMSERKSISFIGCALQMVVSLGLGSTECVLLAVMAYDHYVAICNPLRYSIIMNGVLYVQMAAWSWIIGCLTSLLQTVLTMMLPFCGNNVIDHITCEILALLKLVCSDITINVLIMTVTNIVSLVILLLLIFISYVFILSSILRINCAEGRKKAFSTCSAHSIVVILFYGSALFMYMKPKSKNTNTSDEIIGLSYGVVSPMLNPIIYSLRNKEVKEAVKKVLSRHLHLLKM
OR13C8 (Homo sapiens), sequence (Q8NGS7 whole entry): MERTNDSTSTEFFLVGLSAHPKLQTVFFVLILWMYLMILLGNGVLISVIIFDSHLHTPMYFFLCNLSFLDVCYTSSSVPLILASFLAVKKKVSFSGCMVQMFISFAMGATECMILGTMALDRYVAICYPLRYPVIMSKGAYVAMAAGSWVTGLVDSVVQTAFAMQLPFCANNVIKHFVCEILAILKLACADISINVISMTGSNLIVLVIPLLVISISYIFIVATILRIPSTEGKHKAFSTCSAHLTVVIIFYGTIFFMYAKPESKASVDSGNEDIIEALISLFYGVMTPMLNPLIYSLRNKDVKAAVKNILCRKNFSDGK
OR13C9 (Homo sapiens), sequence (Q8NGT0 whole entry): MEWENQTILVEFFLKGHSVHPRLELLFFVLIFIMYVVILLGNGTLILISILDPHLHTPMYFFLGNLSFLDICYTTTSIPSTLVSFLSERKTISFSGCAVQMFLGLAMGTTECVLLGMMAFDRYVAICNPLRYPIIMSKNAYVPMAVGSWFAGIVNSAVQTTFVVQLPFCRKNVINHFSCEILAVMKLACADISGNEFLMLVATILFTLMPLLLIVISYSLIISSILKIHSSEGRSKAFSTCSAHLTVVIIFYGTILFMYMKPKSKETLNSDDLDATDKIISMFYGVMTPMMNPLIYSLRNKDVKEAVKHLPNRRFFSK
OR13F1 (Homo sapiens), sequence (Q8NGS4 whole entry): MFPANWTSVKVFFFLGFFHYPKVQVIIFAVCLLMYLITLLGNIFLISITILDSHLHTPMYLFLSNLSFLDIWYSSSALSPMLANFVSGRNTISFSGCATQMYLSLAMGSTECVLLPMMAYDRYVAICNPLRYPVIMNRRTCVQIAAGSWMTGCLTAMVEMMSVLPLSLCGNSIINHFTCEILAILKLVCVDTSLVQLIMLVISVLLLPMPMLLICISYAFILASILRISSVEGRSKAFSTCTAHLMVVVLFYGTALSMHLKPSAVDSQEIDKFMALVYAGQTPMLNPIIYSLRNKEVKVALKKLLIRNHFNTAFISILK
OR13C2 (Homo sapiens), sequence (Q8NGS9 whole entry): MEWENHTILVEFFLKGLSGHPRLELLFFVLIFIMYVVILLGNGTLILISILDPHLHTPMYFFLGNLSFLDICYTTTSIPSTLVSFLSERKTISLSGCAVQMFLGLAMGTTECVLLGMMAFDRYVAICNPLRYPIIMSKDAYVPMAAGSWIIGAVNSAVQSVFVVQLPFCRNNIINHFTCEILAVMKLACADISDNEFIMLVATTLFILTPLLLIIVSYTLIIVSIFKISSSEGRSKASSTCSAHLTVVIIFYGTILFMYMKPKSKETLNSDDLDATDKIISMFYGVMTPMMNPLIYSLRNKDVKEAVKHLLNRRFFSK
OR13A1 (Homo sapiens), sequence (Q8NGR1 whole entry): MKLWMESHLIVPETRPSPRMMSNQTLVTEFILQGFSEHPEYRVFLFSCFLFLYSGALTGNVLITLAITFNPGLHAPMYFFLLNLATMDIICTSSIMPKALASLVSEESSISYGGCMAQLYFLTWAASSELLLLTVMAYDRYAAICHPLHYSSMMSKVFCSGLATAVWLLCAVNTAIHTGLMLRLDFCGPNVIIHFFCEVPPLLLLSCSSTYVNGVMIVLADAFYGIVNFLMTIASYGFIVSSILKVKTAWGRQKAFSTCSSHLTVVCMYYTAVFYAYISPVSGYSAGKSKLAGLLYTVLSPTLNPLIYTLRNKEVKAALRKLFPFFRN
OR13C5 (Homo sapiens), sequence (Q8NGS8 whole entry): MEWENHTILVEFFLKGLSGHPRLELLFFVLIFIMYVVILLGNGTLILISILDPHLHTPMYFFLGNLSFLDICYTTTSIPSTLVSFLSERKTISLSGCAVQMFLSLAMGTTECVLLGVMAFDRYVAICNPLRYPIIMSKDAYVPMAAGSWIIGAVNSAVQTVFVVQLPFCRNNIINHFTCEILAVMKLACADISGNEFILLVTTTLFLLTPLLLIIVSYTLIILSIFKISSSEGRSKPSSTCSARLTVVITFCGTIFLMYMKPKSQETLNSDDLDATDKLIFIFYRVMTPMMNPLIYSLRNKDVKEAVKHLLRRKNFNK
OR13C4 (Homo sapiens), sequence (Q8NGS5 whole entry): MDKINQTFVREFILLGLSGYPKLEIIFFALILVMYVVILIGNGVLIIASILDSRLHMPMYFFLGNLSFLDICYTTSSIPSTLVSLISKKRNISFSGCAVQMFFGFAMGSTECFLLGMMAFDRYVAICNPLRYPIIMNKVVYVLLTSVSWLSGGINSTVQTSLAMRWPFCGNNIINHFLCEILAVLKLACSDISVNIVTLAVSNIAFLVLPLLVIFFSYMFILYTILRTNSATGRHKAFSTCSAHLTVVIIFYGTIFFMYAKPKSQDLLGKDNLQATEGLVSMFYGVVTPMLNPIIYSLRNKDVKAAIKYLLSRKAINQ
OR13C7 (Homo sapiens), sequence (P0DN81 whole entry): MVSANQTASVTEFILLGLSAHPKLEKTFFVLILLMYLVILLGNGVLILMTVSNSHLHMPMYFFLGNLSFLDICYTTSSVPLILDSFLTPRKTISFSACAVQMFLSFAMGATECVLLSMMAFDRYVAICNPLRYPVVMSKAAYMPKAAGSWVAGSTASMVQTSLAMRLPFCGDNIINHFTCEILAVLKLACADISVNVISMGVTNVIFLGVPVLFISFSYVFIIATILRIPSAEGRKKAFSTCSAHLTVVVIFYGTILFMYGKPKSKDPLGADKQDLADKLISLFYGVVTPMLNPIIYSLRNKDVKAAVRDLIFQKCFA

C=CCOC(=O)Cc1ccccc1
inactive: OR13A1 (Homo sapiens) | OR13C2 (Homo sapiens) | OR13C3 (Homo sapiens) | OR13C4 (Homo sapiens) | OR13C5 (Homo sapiens) | OR13C8 (Homo sapiens) | OR13C9 (Homo sapiens) | OR13D1 (Homo sapiens) | OR13F1 (Homo sapiens)

Cc1c([N+](=O)[O-])c(C)c([N+](=O)[O-])c(C(C)(C)C)c1[N+](=O)[O-]
inactive: OR13A1 (Homo sapiens) | OR13C2 (Homo sapiens) | OR13C3 (Homo sapiens) | OR13C4 (Homo sapiens) | OR13C5 (Homo sapiens) | OR13C7 (Homo sapiens) | OR13C8 (Homo sapiens) | OR13C9 (Homo sapiens) | OR13D1 (Homo sapiens) | OR13F1 (Homo sapiens)
